Active and inactive are the calls of the source. The calls are words filed in the database; no cut-off is given here.
Assays:
rhinovirus A39 = experiment: Antiviral activity against Human rhinovirus serotype 39 infected in human HeLa cells assessed as reduction in virus-induced cytopathic effect after 24 to 36 hrs by MTT assay; format: functional, organism-based; details: Rhinovirus A
Outline: (§1)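 HeLa (Ohio) monolayers in DMEM with 1% nonessential amino acids and 10% fetal calf serum, infected at MOI 1, then given serial compound dilutions. Incubation 24−36 h at 33 °C, 3% CO2, until control CPE was almost total. Multicycle CPE reduction read by MTT. EC50 (50% CPE inhibition) taken from dose−response curves by linear regression. Pleconaril served as reference.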

[1] = Cytotoxicity against human HeLa cells assessed as decrease in cell viability after 72 hrs by MTT assay; format: cell-based
Outline: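 HeLa monolayers exposed to a range of compound concentrations at 37 °C, 5% CO2. Morphology (rounding, shrinking, detachment) checked by light microscopy at 24, 48 and 72 h. Viability measured by MTT colorimetry. CC50 is the concentration that lowered control absorbance by 50%.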

rhinovirus B14 = experiment: Antiviral activity against Human rhinovirus serotype 14 infected in human HeLa cells assessed as reduction in virus-induced cytopathic effect after 24 to 36 hrs by MTT assay; format: functional, organism-based; details: Rhinovirus B; outline: as §1
[2] = Selectivity index, ratio of CC50 for human HeLa cells to EC50 for Human rhinovirus serotype 39 infected in human HeLa cells; format: toxicity, cell-based; details: read-out: Ratio CC50/EC50
Outline: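 Selectivity index computed as CC50 (MTT, uninfected HeLa) divided by EC50 (MTT, HRV39 CPE reduction in HeLa at MOI 1, 24−36 h at 33 °C).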

[3] = target: T1, VP1 capsid protein (Human rhinovirus sp.) (UniProt Q7T664); experiment: Inhibition of Human rhinovirus serotype 39 capsid infected in human HeLa cells assessed as reduction in virus-induced cytopathic effect at 5 ug/ml treated with virus inoculum measured after 24 to 36 hrs relative to control; format: cell-based; details: rhinovirus A39
T1 sequence (whole entry): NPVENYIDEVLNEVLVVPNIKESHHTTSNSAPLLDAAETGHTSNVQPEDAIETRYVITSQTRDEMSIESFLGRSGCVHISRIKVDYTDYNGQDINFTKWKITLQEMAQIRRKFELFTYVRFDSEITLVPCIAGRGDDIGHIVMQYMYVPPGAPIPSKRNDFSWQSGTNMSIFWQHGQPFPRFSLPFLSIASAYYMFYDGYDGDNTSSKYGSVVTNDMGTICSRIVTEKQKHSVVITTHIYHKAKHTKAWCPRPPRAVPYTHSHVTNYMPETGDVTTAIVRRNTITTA
Outline: (§2)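 HeLa (Ohio strain) monolayers in 24-well plates (DMEM, 10% fetal calf serum) infected with ATCC HRV39 (working stock prepared as cell lysate). Compound at 5 μg/mL added before (−1 h), at (0 h) or after infection. Cells incubated in CO2 atmosphere for 24–36 h, then washed twice with HBSS. Virus yield inhibition (%) determined by virus-cell-based CPE reduction assay in HeLa cells. Pirodavir (5 μg/mL) served as positive control.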

[4] = target: T1, VP1 capsid protein (Human rhinovirus sp.); experiment: Inhibition of Human rhinovirus serotype 39 capsid infected in human HeLa cells assessed as reduction in virus-induced cytopathic effect at 5 ug/ml treated 1 hr post viral infection measured after 24 to 36 hrs relative to control; format: cell-based; details: rhinovirus A39; outline: as §2
[5] = target: T1, VP1 capsid protein (Human rhinovirus sp.); experiment: Inhibition of Human rhinovirus serotype 39 capsid infected in human HeLa cells assessed as reduction in virus-induced cytopathic effect at 5 ug/ml treated 2 hrs post viral infection measured after 24 to 36 hrs relative to control; format: cell-based; details: rhinovirus A39; outline: as §2
[6] = target: T1, VP1 capsid protein (Human rhinovirus sp.); experiment: Inhibition of Human rhinovirus serotype 39 capsid infected in human HeLa cells assessed as reduction in virus-induced cytopathic effect at 5 ug/ml treated 3 hrs post viral infection measured after 24 to 36 hrs relative to control; format: cell-based; details: rhinovirus A39; outline: as §2
[7] = target: T1, VP1 capsid protein (Human rhinovirus sp.); experiment: Inhibition of Human rhinovirus serotype 39 capsid infected in human HeLa cells assessed as reduction in virus-induced cytopathic effect at 5 ug/ml treated 1 hr prior to viral infection measured 24 to 36 hrs post viral infection relative to control; format: cell-based; details: rhinovirus A39; outline: as §2

SMILES | EC50 (rhinovirus A39) [µM] | CC50 at 72 h [1] [µM] | EC50 (rhinovirus B14) [µM] | selectivity ratio [2] | inhibition [3] | inhibition [4] [%] | inhibition [5] [%] | inhibition [6] [%] | inhibition [7] [%]
C/C=C(/C)C(=O)OC/C=C/c1ccc(OC)c(OC)c1 | > 453 | 453 | > 453 |  |  |  |  |  | 
C/C=C(/C)C(=O)OC/C(=C/C)C(=O)OC/C=C/c1ccc(OC)cc1 | > 36.3 | 36.3 | > 36.3 |  |  |  |  |  | 
CC(C)[C@@H]1CCC(C=O)=C[C@H]1O | > 47.6 | 47.6 | > 47.6 |  |  |  |  |  | 
CC(C)CC(=O)OC/C=C/c1ccccc1 | > 142 | 142 | > 142 |  |  |  |  |  | 
COc1ccc(/C=C/CO)cc1 | > 189 | 189 | > 189 |  |  |  |  |  | 
C/C=C(/C)C(=O)OC/C=C/c1ccc(OC)cc1 | 30.9 | 248 | > 248 | 8 |  |  |  |  | 
CCOC(=O)c1ccc(OCCC2CCN(c3ccc(C)nn3)CC2)cc1 |  |  |  |  | Active |  |  |  | 
C/C=C(/C)C(=O)OC/C(=C/C)C(=O)OC/C=C/c1ccc(OC)c(OC)c1 | 2.4 | 20.3 | > 20.3 | 8.4 | 90% | 78 | 65 | 50 | 100
C=CC(O)C#CC#C/C=C/C(O)CCCCCCCCO (configuration not stated) | > 107 | 107 | > 107 |  |  |  |  |  | 
Cc1cc(CCCOc2c(C)cc(-c3noc(C(F)(F)F)n3)cc2C)on1 [PLECONARIL] | 0.1 | 131 | 0.3 |  |  |  |  |  | 
COc1ccc(/C=C/CO)cc1OC | > 160 | 160 | > 160 |  |  |  |  |  | 
C=C[C@H](O)C#CC#CC/C=C\CCCCCCCCO | 1.8 | 14.6 | > 14.6 | 8.1 |  |  |  |  | 

From ChEMBL document CHEMBL4130511, “Phenylpropenoids from Bupleurum fruticosum as Anti-Human Rhinovirus Species A Selective Capsid Binders” (J Nat Prod, 2017)
